OXTR ag = human OXTR agonists, primary screen, fluorescence, CHO-OTR cells, Fluo-8 calcium; Fluo-8 calcium fluorescence; normalized: DMSO 0%, oxytocin 100%; activation, % at 3 µM; hit rate 0.32% among 320,000; AID 2435, 2010;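 active = activation above the mean of all tested compounds plus 3 SD, cutoff set per screening run, cut at about 20% in these data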;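 also: peak over basal fluorescence ratio from a 100 s FLIPR kinetic read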
V1aR counter = agonists of human V1a receptor, primary screen, counter-screen for OXTR agonist project, fluorescence, CHO-V1R cells; Vasopressin V1a receptor (Homo sapiens), P37288; Fluo-8 calcium fluorescence, agonist mode; 0% DMSO, 100% 3 nM vasopressin; activation, % at 3 µM; hit rate 0.25% among 320,000; AID 2797, 2010;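 active = activation above the mean activation of all tested compounds plus 3 SD, per screening run, cut at about 20% in these data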;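 also: signal is peak over basal fluorescence ratio across a 100 second FLIPR read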
Target sequence (P37288 whole entry, looked up): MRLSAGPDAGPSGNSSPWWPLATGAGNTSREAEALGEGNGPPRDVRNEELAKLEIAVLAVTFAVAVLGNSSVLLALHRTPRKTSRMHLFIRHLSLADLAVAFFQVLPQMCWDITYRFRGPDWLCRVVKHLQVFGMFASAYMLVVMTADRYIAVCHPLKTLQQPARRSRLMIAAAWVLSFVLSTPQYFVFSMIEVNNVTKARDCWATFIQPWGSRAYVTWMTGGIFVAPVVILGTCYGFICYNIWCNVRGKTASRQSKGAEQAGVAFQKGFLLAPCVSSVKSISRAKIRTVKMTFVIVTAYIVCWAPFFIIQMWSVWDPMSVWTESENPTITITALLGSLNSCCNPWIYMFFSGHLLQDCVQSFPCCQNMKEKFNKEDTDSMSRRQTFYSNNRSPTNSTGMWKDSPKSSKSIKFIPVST
zfTRPN1 agonist = zebrafish TRPN1 channel agonists, primary screen, cell-based, HEK293, calcium fluorescence. transient receptor potential cation channel N1 (TRPN1/NompC), Danio rerio. HEK293 zebrafish TRPN1-YFP, Fluo-8 calcium fluorescence; 100% = response to 87 µM carbachol. activation, % at 3 µM. hit rate 0.18% among 220,000. AID 1424, 2008;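 active = activation above its plate's cutoff, the mean activation of test wells on that plate plus 3 SD, cut at about 19% in these data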;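 also: 0% = DMSO alone and 100% = 87 µM carbachol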
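System: zebrafish TRPN1-YFP in HEK293 cells / Dosing: 3 µM single point / Timing: dye loading 1 h at 37 °C, then 30 min room temperature / Signal: Fluo-8 calcium fluorescence, excitation 470-495 nm, emission 515-575 nm / Read-out basis: percent activation from peak over basal fluorescence ratio, control-normalized / Control set: high carbachol 87 µM, low DMSO alone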
TRPML3 ag = human TRPML3 channel agonists, primary screen, cell-based, HEK293 TRPML3-YFP, Fluo-8 calcium fluorescence, 3 µM; Mucolipin-3 (Homo sapiens), Q8TDD5; 100% = the carbachol control signal; activation, % at 3 µM; hit rate 0.29% among 220,000; AID 1448, 2008;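 active = activation above its plate's cutoff, the mean activation of the plate's test wells plus 3 SD, cut at about 12% in these data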;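 also: 0% = DMSO only wells and 100% = carbachol wells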
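Test system: HEK293 cells stably carrying human TRPML3-YFP; Doses: single dose, 3 µM final nominal compound, 0.3% DMSO final; Schedule: dye loading 1 h 37 °C then 30 min ambient, 125 s read; Technique: Fluo-8 calcium fluorescence; Benchmarks: high control carbachol 87 µM, low control DMSO.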
OXTR potentiate = human OXTR potentiators, primary screen, fluorescence, CHO-OTR cells, Fluo-8 calcium; hit rate 0.061% among 320,000; Fluo-8 calcium fluorescence, potentiator mode; 0% = oxytocin EC15, 100% = EC100; Oxytocin receptor (Homo sapiens), P30559; activation, % at 3 µM;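 active = activation above that plate's cutoff, the mean activation of tested compounds plus 3 SD, cut at about 6.6% in these data, passing the limit was not always enough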;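 also: 100% uses oxytocin at 75 nM as the full agonist control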
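Replication – single well per compound, singlicate · Assay system – CHO cell line stably expressing human OTR · Timing – 6 min pre-incubation, 100 s read · Measure – normalized max/min fluorescence ratio, % activation · Doses – 3.0 µM, one dose · Detection – Fluo-8 calcium dye fluorescence · Probe or stimulus – oxytocin near EC15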
Active calls of the source: *; . = not tested or not shown; + = active, no number. Only some compounds are listed: those with a hit (about 0.59% of all), similar ones and a draw of the others.

SMILES	OXTR ag	V1aR counter	zfTRPN1 agonist	TRPML3 ag	OXTR potentiate
N#CC1=C(N)OC2=C(CC/C2=C\c2ccccc2Cl)C1c1ccccc1Cl (stereo not drawn)	0.0	0.3	0.4	0.3	-7.9
Cc1onc(-c2ccccc2)c1C(=O)NNC(=S)NC(=O)/C=C/c1cccs1	29.1*	24.2*	-0.4	0.2	-11.1
CC(C)c1c(C(=O)N/N=C/c2cccnc2)nnn1-c1nonc1N	0.5	0.5	.	.	-10.5
CSC1=NSC2=NC(=O)/C(=C/c3coc4ccc(O)cc4c3=O)C(=N)N12	103.6*	77.0*	1.3	1.0	-18.6
CCOc1ccc(/C=N/NC(=O)c2nnn(-c3nonc3N)c2-c2cccs2)cc1	35.3*	21.7*	.	.	-10.7
N#C/C(=N\Nc1ccc(Cl)cc1)C(N)=S	17.2	13.4	25.1*	15.9*	-18.3
Nc1ccc2c3c(cccc13)CC2	46.0*	46.3*	41.7*	19.9*	-7.6
CN(C)c1ccc(C(=O)/C=C/c2cccnc2)cc1	-0.7	-1.0	.	.	-1.0
COc1ccccc1N1CCN(C(=O)c2cn(C)c3ccc(S(=O)(=O)N4CCOCC4)cc3c2=O)CC1	-1.3	0.1	.	.	-13.7
CCC(C(=O)NCCCN1CC(C)CC(C)C1)n1nc(C)c2sc3ccccc3c2c1=O (stereo not drawn)	-0.6	0.6	.	.	-2.4
CCOC(=O)N1CCN(S(=O)(=O)c2ccc(OC)c(Cl)c2Cl)CC1	4.2	3.4	1.8	0.5	-17.2
N=C1/C(=C/c2cccn2Cc2ccc(F)cc2)C(=O)N=C2SC=CN12	-1.4	-1.6	-0.8	-0.5	-5.1
Cc1ccc(Cn2c(=N)n(CC(O)COc3ccccc3)c3ccccc32)cc1 (stereo not drawn)	28.0*	28.2*	1.6	0.1	-11.5
CSC1=NSC2=NC(=O)/C(=C/c3coc4ccccc4c3=O)C(=N)N12	176.2*	87.6*	36.2*	10.1	-12.0
C=CCn1c(=O)[nH]c2nc3cc(N=CN(C)C)c(C)cc3nc2c1=O	16.6	12.7	26.9*	8.6	-9.2
C=CCCC(=O)N(C)CCO	1.0	0.7	.	.	9.8
C/C(=N\NC(=O)c1cc(C)oc1C)c1ccc2ccccc2c1	-1.3	0.0	.	.	-2.8
NS(=O)(=O)c1ccc(NCCCn2ccnc2)c([N+](=O)[O-])c1	0.3	0.2	.	.	-4.8
COC(=O)c1ccccc1-c1c2ccc(=N)cc-2oc2cc(N)ccc12	+	+	.	.	-12.2
O=C(NOCc1ccccc1)c1ccccc1	0.6	1.4	.	.	-2.9
N=C1/C(=C\c2coc3ccccc3c2=O)C(=O)N=C2SC=CN12	115.8*	84.5*	175.5*	66.3*	-9.8
CCN1C(=O)/C(=C/C=C2\N(CC)c3cc(S(=O)(=O)N(C)C)ccc3N2c2ccccc2)SC1=S	18.7	18.7	21.8*	5.6	-7.5
O=S(=O)(Nc1ccc(-n2cnnn2)cc1)c1ccc(Cl)s1	3.4	2.7	.	.	-9.9
CCN1C(N(C)CCc2cccs2)=N[C@@H](c2ccccc2)C(C(=O)OC)=C1C	1.3	0.1	.	.	-5.9
O=C(COc1ccccc1/C=C\c1nc(O)c([N+](=O)[O-])c(=O)[nH]1)Nc1ccccc1	.	.	320.8*	137.6*	.
SMILES	OXTR ag	V1aR counter	zfTRPN1 agonist	TRPML3 ag	OXTR potentiate
O=C(Nc1nnc(-c2ccccc2Cl)o1)c1ccco1	0.5	0.5	-1.0	-0.3	-4.9
N#Cc1cc(C(=O)c2ccccc2O)cn(-c2nccs2)c1=O	89.8*	54.9*	47.0*	33.6*	-12.0
O=C(Nc1ncc(S(=O)(=O)c2ccc([N+](=O)[O-])cc2)s1)c1cccc2ccccc12	31.7*	26.8*	0.7	1.2	-20.5
COC(=O)c1cc2c(C)c(C)c3ccccn3c-2c1C(=O)OC	-1.7	0.6	0.2	0.8	-19.3
CC(=O)OC1COC(OC2C(O)C(C)OC(OC3C(OC4CCC5(C)C(CCC6(C)C5CC=C5C7CC(C)(C)CCC7(C(=O)O)CCC56C)C4(C)CO)OCC(O)C3O)C2O)C(O)C1OC(C)=O (stereo not drawn)	91.8*	115.5*	122.8*	95.3*	-10.9
CC(=O)Nc1sc2c(c1-c1nc3ccccc3s1)CCN(C(C)C)C2	0.5	1.1	24.0*	8.6	-2.7
CCOCc1cc(CN2CCCC(CNC(=O)c3ccco3)C2)ccc1OC (stereo not drawn)	0.7	0.5	.	.	-3.1
CCOc1ccc(NS(=O)(=O)c2ccc(C(=O)N3CC(C)OC(C)C3)cc2)cc1 (stereo not drawn)	58.2*	51.2*	.	.	-12.8
CC(C)(C)N(NC(=O)c1ccccc1)C(=O)c1ccc(C(=O)N(NC(=O)c2ccccc2)C(C)(C)C)cc1	-0.3	0.9	-0.3	1.3	-6.8
O=C(c1cccc(NC2=NC3CS(=O)(=O)CC3S2)c1)N1CCN(c2ncccn2)CC1 (stereo not drawn)	0.6	-0.2	.	.	4.0
Nc1ncnc2c1ncn2[C@@H]1O[C@H](COP(=O)(O)OP(=O)(O)OP(=O)(O)O)[C@@H](O)[C@H]1O	68.6*	77.5*	.	.	-24.0
CCCCn1c(N)c(N(CC(C)C)C(=O)CSCc2ccc(Cl)c(Cl)c2)c(=O)[nH]c1=O	-1.8	-1.2	.	.	1.2
COc1cc(/C=C2\SC(=S)N(NS(=O)(=O)c3ccc(C)cc3)C2=O)ccc1O	24.1*	39.3*	37.5*	23.8*	-5.3
Cn1c(N)c(-c2ccccc2)c2ccc([N+](=O)[O-])cc2c1=O	45.7*	51.2*	.	.	-17.5
CCCCN1C(=O)/C(=C/C=C2/CC(C)(C)CN2C)SC1=S	51.6*	65.6*	26.1*	14.0*	-20.1
COc1ccc(OC)c(-c2oc3ccccc3c(=O)c2O)c1	-1.9	-0.8	-0.9	-0.7	-15.3
CN(Cc1ccccc1)C(=O)CN1CCN(S(=O)(=O)c2ccc(Cl)c(Cl)c2)CC1	1.5	3.7	.	.	-5.8
CCOC(=O)c1[nH]cnc1C(=O)Nc1cccc(OC)c1	-0.7	0.9	0.3	0.6	-16.6
O=c1[nH]c2ccccc2nc1/C=C(\O)c1cccs1	22.8*	29.4*	11.3	5.4	-15.0
COC(=O)c1ccc(/C(O)=C(\C#N)c2nc3ccccc3s2)cc1	9.2	9.6	5.7	4.3	-9.1
COc1ccc(S(=O)(=O)Nc2ccc(S(=O)(=O)Nc3nccs3)cc2)cc1	0.2	0.5	.	.	-7.4

High-throughput results deposited in PubChem by The Scripps Research Institute Molecular Screening Center.
